According to ChEMBL document CHEMBL1146579, “Antifungal agents from the roots of Cudrania cochinchinensis against Candida, Cryptococcus, and Aspergillus species” (2003):
≈ marks a conversion by molar mass, not a printed value.

What was measured:
Candida albicans [1] = experiment: Antifungal activity against Candida albicans ATCC 90028 after 48 to 96 hrs by broth microdilution method; assay type: functional
How it was run: (§1)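 Broth microdilution followed NCCLS with slight modification, giving MIC. Compounds were dissolved in DMSO as a 12.8 mg/mL stock and diluted in RPMI-1640, with final solvent below 1%. Yeasts were kept on modified Sabouraud dextrose agar or potato dextrose agar slants, and filamentous fungi on potato dextrose agar.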

Aspergillus fumigatus [2] = experiment: Antifungal activity against Aspergillus fumigatus IFM 41374 after 48 to 96 hrs by broth microdilution method; assay type: functional; how it was run: as §1
Pichia kudriavzevii = experiment: Antifungal activity against Candida krusei ATCC 6258 after 48 to 96 hrs by broth microdilution method; assay type: functional; how it was run: as §1
Aspergillus nidulans = experiment: Antifungal activity against Aspergillus nidulans IFM 5396 after 48 to 96 hrs by broth microdilution method; assay type: functional; how it was run: as §1
Candida parapsilosis = experiment: Antifungal activity against Candida parapsilosis ATCC 22019 after 48 to 96 hrs by broth microdilution method; assay type: functional; details: Lodderomyces parapsilosis; how it was run: as §1
Aspergillus fumigatus [3] = experiment: Antifungal activity against Aspergillus fumigatus IFM 41236 after 48 to 96 hrs by broth microdilution method; assay type: functional; how it was run: as §1
Nakaseomyces glabratus = experiment: Antifungal activity against Candida glabrata ATCC 90030 after 48 to 96 hrs by broth microdilution method; assay type: functional; how it was run: as §1
Cryptococcus neoformans = experiment: Antifungal activity against Cryptococcus neoformans ATCC 90112 after 48 to 96 hrs by broth microdilution method; assay type: functional
How it was run: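 Broth microdilution followed NCCLS with slight modification, giving MIC. Yeasts were kept on modified Sabouraud dextrose agar or potato dextrose agar slants, and filamentous fungi on potato dextrose agar.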

Candida albicans [4] = experiment: Antifungal activity against Candida albicans ATCC 90028 after 48 hrs by disk diffusion assay; assay type: functional
How it was run: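 Pure compounds were dissolved in MeOH at 10 mg/mL, about 0.4 mg absorbed per 8 mm paper disk, then air-dried. Plates of Yeast Morphology Agar were incubated 48 h at 30 °C, and the diameter of the inhibition zone was measured.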

Candida albicans [5] = experiment: Antifungal activity against Candida albicans ATCC 90028 at 100 ug/mL after 48 hrs by disk diffusion assay; assay type: functional; details: ATCC 90028, 48 h, read-out: IZ
How it was run: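 The 8 mm paper disk was dipped in the solution and air-dried. C. albicans ATCC 90028, preincubated in YPD broth, was the inoculum on Yeast Morphology Agar, incubated 48 h at 30 °C. Read-out was the diameter of the inhibition zone.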

Candida albicans [6] = experiment: microbe, parasite or virus in culture; details: ATCC 90028, 48 h, read-out: IZ

CC1(C)C=Cc2c(cc3oc4c(O)cccc4c(=O)c3c2O)O1
MIC (Candida albicans [1]): > 128 µg/mL | MIC (Aspergillus fumigatus [2]): > 128 µg/mL | MIC (Pichia kudriavzevii): > 128 µg/mL | MIC (Aspergillus nidulans): > 128 µg/mL | MIC (Candida parapsilosis): > 128 µg/mL | MIC (Aspergillus fumigatus [3]): > 128 µg/mL | MIC (Nakaseomyces glabratus): > 128 µg/mL | MIC (Cryptococcus neoformans): 32 µg/mL (≈ 103 µM)

CC(C)=CCc1c(O)cc2oc3ccc(O)cc3c(=O)c2c1O
MIC (Candida albicans [1]): > 128 µg/mL | MIC (Aspergillus fumigatus [2]): > 128 µg/mL | inhibition zone (IZ) (Candida albicans [4]): 9 mm | MIC (Pichia kudriavzevii): > 128 µg/mL | MIC (Aspergillus nidulans): > 128 µg/mL | MIC (Candida parapsilosis): > 128 µg/mL | MIC (Aspergillus fumigatus [3]): > 128 µg/mL | MIC (Nakaseomyces glabratus): > 128 µg/mL | MIC (Cryptococcus neoformans): 128 µg/mL (≈ 410 µM)

COc1cc(-c2coc3cc(O)cc(O)c3c2=O)ccc1O [3'-O-METHYLOROBOL]
MIC (Candida albicans [1]): > 128 µg/mL | MIC (Aspergillus fumigatus [2]): > 128 µg/mL | MIC (Pichia kudriavzevii): > 128 µg/mL | MIC (Aspergillus nidulans): > 128 µg/mL | MIC (Candida parapsilosis): > 128 µg/mL | MIC (Aspergillus fumigatus [3]): > 128 µg/mL | MIC (Nakaseomyces glabratus): > 128 µg/mL | MIC (Cryptococcus neoformans): > 128 µg/mL

C[C@@H]1[C@H](O)[C@@H](C)/C=C/C=C/C=C/C=C/C=C/C=C/C=C/[C@H](O[C@@H]2O[C@H](C)[C@@H](O)[C@H](N)[C@@H]2O)C[C@@H]2O[C@](O)(C[C@@H](O)C[C@@H](O)[C@H](O)CC[C@@H](O)C[C@@H](O)CC(=O)O[C@H]1C)C[C@H](O)[C@H]2C(=O)O [AMPHOTERICIN B]
MIC (Candida albicans [1]): 2 µg/mL (≈ 2.16 µM) | MIC (Aspergillus fumigatus [2]): 1 µg/mL (≈ 1.08 µM) | inhibition zone (IZ) (Candida albicans [4]): 22 mm | MIC (Pichia kudriavzevii): 2 µg/mL (≈ 2.16 µM) | MIC (Aspergillus nidulans): 2 µg/mL (≈ 2.16 µM) | zone of inhibition at 100 µg/mL (Candida albicans [5]): 18 mm | MIC (Candida parapsilosis): 2 µg/mL (≈ 2.16 µM) | MIC (Aspergillus fumigatus [3]): 1 µg/mL (≈ 1.08 µM) | MIC (Nakaseomyces glabratus): 1 µg/mL (≈ 1.08 µM)

CC(C)=CCc1c(O)cc2c(c1O)C(=O)CC(c1ccc(O)cc1O)O2 (stereo not drawn) [CUDRAFLAVANONE B]
MIC (Candida albicans [1]): 64 µg/mL (≈ 180 µM) | MIC (Aspergillus fumigatus [2]): 64 µg/mL (≈ 180 µM) | inhibition zone (IZ) (Candida albicans [4]): 9 mm | MIC (Pichia kudriavzevii): 64 µg/mL (≈ 180 µM) | MIC (Aspergillus nidulans): 64 µg/mL (≈ 180 µM) | MIC (Candida parapsilosis): 128 µg/mL (≈ 359 µM) | MIC (Aspergillus fumigatus [3]): 64 µg/mL (≈ 180 µM) | MIC (Nakaseomyces glabratus): 128 µg/mL (≈ 359 µM) | MIC (Cryptococcus neoformans): 32 µg/mL (≈ 89.8 µM)

COc1cc(O)c(C(=O)c2cccc(O)c2CC=C(C)C)c(O)c1 [CUDRANONE]
MIC (Candida albicans [1]): > 128 µg/mL | MIC (Aspergillus fumigatus [2]): 32 µg/mL (≈ 97.5 µM) | inhibition zone (IZ) (Candida albicans [4]): 9 mm | MIC (Pichia kudriavzevii): > 128 µg/mL | MIC (Aspergillus nidulans): 16 µg/mL (≈ 48.7 µM) | MIC (Candida parapsilosis): > 128 µg/mL | MIC (Aspergillus fumigatus [3]): 16 µg/mL (≈ 48.7 µM) | MIC (Nakaseomyces glabratus): > 128 µg/mL | MIC (Cryptococcus neoformans): > 128 µg/mL

CC(C)=CCc1cc(C(=O)c2cccc(O)c2CC=C(C)C)c(O)cc1O [CUDRAPHENONE B]
MIC (Candida albicans [1]): 16 µg/mL (≈ 43.7 µM) | MIC (Aspergillus fumigatus [2]): 8 µg/mL (≈ 21.8 µM) | MIC (Pichia kudriavzevii): 16 µg/mL (≈ 43.7 µM) | MIC (Aspergillus nidulans): 8 µg/mL (≈ 21.8 µM) | MIC (Candida parapsilosis): > 128 µg/mL | MIC (Aspergillus fumigatus [3]): 4 µg/mL (≈ 10.9 µM) | MIC (Nakaseomyces glabratus): 16 µg/mL (≈ 43.7 µM) | MIC (Cryptococcus neoformans): 4 µg/mL (≈ 10.9 µM)

CC(C)=CCc1c(O)cccc1C(=O)c1c(O)cc(O)c2c1OC(C)(C)C=C2 [CUDRAPHENONE C]
MIC (Candida albicans [1]): 64 µg/mL (≈ 168 µM) | MIC (Aspergillus fumigatus [2]): 16 µg/mL (≈ 42.1 µM) | inhibition zone (IZ) (Candida albicans [4]): 10 mm | MIC (Pichia kudriavzevii): 64 µg/mL (≈ 168 µM) | MIC (Aspergillus nidulans): 32 µg/mL (≈ 84.1 µM) | MIC (Candida parapsilosis): > 128 µg/mL | MIC (Aspergillus fumigatus [3]): 8 µg/mL (≈ 21 µM) | MIC (Nakaseomyces glabratus): > 128 µg/mL | MIC (Cryptococcus neoformans): 16 µg/mL (≈ 42.1 µM)

CC(C)=CCc1c(O)cccc1C(=O)c1c(O)cc(O)c(CC=C(C)C)c1O [CUDRAPHENONE D]
MIC (Candida albicans [1]): 16 µg/mL (≈ 41.8 µM) | MIC (Aspergillus fumigatus [2]): 8 µg/mL (≈ 20.9 µM) | inhibition zone (IZ) (Candida albicans [4]): 11 mm | MIC (Pichia kudriavzevii): 8 µg/mL (≈ 20.9 µM) | MIC (Aspergillus nidulans): 16 µg/mL (≈ 41.8 µM) | MIC (Candida parapsilosis): 64 µg/mL (≈ 167 µM) | MIC (Aspergillus fumigatus [3]): 4 µg/mL (≈ 10.5 µM) | MIC (Nakaseomyces glabratus): 32 µg/mL (≈ 83.7 µM) | MIC (Cryptococcus neoformans): 2 µg/mL (≈ 5.23 µM)

C=CC(C)(C)c1c(O)cc2oc3c(O)c(O)ccc3c(=O)c2c1O [CUDRAXANTHONE S]
MIC (Candida albicans [1]): 16 µg/mL (≈ 48.7 µM) | MIC (Aspergillus fumigatus [2]): 4 µg/mL (≈ 12.2 µM) | inhibition zone (IZ) (Candida albicans [4]): 9 mm | MIC (Pichia kudriavzevii): > 128 µg/mL | MIC (Aspergillus nidulans): 4 µg/mL (≈ 12.2 µM) | MIC (Candida parapsilosis): > 128 µg/mL | MIC (Aspergillus fumigatus [3]): 4 µg/mL (≈ 12.2 µM) | MIC (Nakaseomyces glabratus): 4 µg/mL (≈ 12.2 µM) | MIC (Cryptococcus neoformans): 2 µg/mL (≈ 6.09 µM)

Clc1ccc(COC(Cn2ccnc2)c2ccc(Cl)cc2Cl)c(Cl)c1 (stereo not drawn) [MICONAZOLE]
MIC (Candida albicans [1]): 1 µg/mL (≈ 2.4 µM) | MIC (Aspergillus fumigatus [2]): 0.5 µg/mL (≈ 1.2 µM) | inhibition zone (IZ) (Candida albicans [4]): 14 mm | MIC (Pichia kudriavzevii): 1 µg/mL (≈ 2.4 µM) | MIC (Aspergillus nidulans): 0.25 µg/mL (≈ 0.601 µM) | zone of inhibition at 10 µg/mL (Candida albicans [6]): 15 mm | MIC (Candida parapsilosis): 0.5 µg/mL (≈ 1.2 µM) | MIC (Aspergillus fumigatus [3]): 0.5 µg/mL (≈ 1.2 µM) | MIC (Nakaseomyces glabratus): 0.5 µg/mL (≈ 1.2 µM) | MIC (Cryptococcus neoformans): 0.064 µg/mL (≈ 0.154 µM)

CC(C)=CCc1c(O)cc(O)c2c1OC(c1ccc(O)cc1)CC2=O (stereo not drawn) [SOPHORAFLAVANONE B]
MIC (Candida albicans [1]): 64 µg/mL (≈ 188 µM) | MIC (Aspergillus fumigatus [2]): > 128 µg/mL | MIC (Pichia kudriavzevii): 64 µg/mL (≈ 188 µM) | MIC (Aspergillus nidulans): 128 µg/mL (≈ 376 µM) | MIC (Candida parapsilosis): > 128 µg/mL | MIC (Aspergillus fumigatus [3]): 16 µg/mL (≈ 47 µM) | MIC (Nakaseomyces glabratus): > 128 µg/mL | MIC (Cryptococcus neoformans): 64 µg/mL (≈ 188 µM)

CC1Oc2cc3oc4c(O)c(O)ccc4c(=O)c3c(O)c2C1(C)C (stereo not drawn) [TOXYLOXANTHONE C]
MIC (Candida albicans [1]): > 128 µg/mL | MIC (Aspergillus fumigatus [2]): 8 µg/mL (≈ 24.4 µM) | inhibition zone (IZ) (Candida albicans [4]): 9 mm | MIC (Pichia kudriavzevii): > 128 µg/mL | MIC (Aspergillus nidulans): 8 µg/mL (≈ 24.4 µM) | MIC (Candida parapsilosis): > 128 µg/mL | MIC (Aspergillus fumigatus [3]): 8 µg/mL (≈ 24.4 µM) | MIC (Nakaseomyces glabratus): 8 µg/mL (≈ 24.4 µM) | MIC (Cryptococcus neoformans): 8 µg/mL (≈ 24.4 µM)

CC(C)=CCc1c(O)cc2occ(-c3ccc(O)cc3)c(=O)c2c1O [WIGHTEONE]
MIC (Candida albicans [1]): 16 µg/mL (≈ 47.3 µM) | MIC (Aspergillus fumigatus [2]): 4 µg/mL (≈ 11.8 µM) | inhibition zone (IZ) (Candida albicans [4]): 11 mm | MIC (Pichia kudriavzevii): > 128 µg/mL | MIC (Aspergillus nidulans): 2 µg/mL (≈ 5.91 µM) | MIC (Candida parapsilosis): > 128 µg/mL | MIC (Aspergillus fumigatus [3]): 2 µg/mL (≈ 5.91 µM) | MIC (Nakaseomyces glabratus): > 128 µg/mL | MIC (Cryptococcus neoformans): 4 µg/mL (≈ 11.8 µM)
